Tested on: OVA-sensitised Brown Norway rat
Experiment: OVA-sensitised and challenged Brown Norway rat allergy model
Assay type: in vivo
Conditions: 1 mg/kg intratracheal, 24 h before and 24 h after OVA challenge
Outline: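 In OVA-sensitised Brown Norway rats, the test compound was given intratracheally 24 h before and 24 h after OVA challenge (5 sensitised-only, 9 dosed per point; or groups of eight). Alternatively, from 14 days post-sensitisation, rats received 1 mg/kg weekly for eight doses (10 per point), then aerosolised OVA 26 days later. BAL eosinophils and IL-13 were measured 48 h post-challenge. Results were given as mean±SEM; Mann-Whitney U test versus vehicle-dosed OVA controls.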

Q: With `CCCC1O[C@@H]2C[C@H]3[C@@H]4CCC5=CC(=O)C=C[C@]5(C)[C@H]4[C@@H](O)C[C@]3(C)[C@]2(C(=O)CO)O1` (stereo partly shown) [budesonide] as the compound, how does the “efficacy of acute dosing (BAL eosinophils, IL-13)” value read?
A: demonstrated efficacy

Source: publication PMC4769423 (BMJ Open Respiratory Research, 2016)
